# Test results: PMC4720131 (ACS Chemical Biology, 2015)
# System: HIV-1 Gag-Pol/Gag (frameshifting)
# Test: Western blot of virion proteins, ratio p160 to p24+p55
# Assay type: cell-based
# Details: protease inhibitor control
# Summary of the method: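 Virions came from HEK293T producer cells transfected with an NL4-3 proviral vector (nef replaced by GFP, env deleted) plus VSV-G plasmid at 1:0.5. Test compound added 4 h post-transfection, media harvested at 24 h and 0.45-μm filtered. Virion proteins run on SDS-PAGE and blotted with anti-p24 to detect p24, p55 and p160. p160/(p24+p55) ratio taken by scanning densitometry. Indinavir served as protease-inhibitor control.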
smiles,measurement,value
"CC(C)(C)NC(=O)[C@@H]1CN(Cc2cccnc2)CCN1C[C@@H](O)C[C@@H](Cc1ccccc1)C(=O)N[C@H]1c2ccccc2C[C@H]1O [Indinavir, indinavir]",effect on p160 on virion blot (in words),No buildup of p160 was observed
